Laboratory results taken from ChEMBL document CHEMBL4052615, “Discovery of 4-amino-3-arylsulfoquinolines, a novel non-acetylenic chemotype of metabotropic glutamate 5 (mGlu5) receptor negative allosteric modulators” (Eur J Med Chem, 2017).

Each molecule was assayed against Metabotropic glutamate receptor 5 (Homo sapiens, UniProt P41594) (assay: Displacement of [3H]M-MPEP from mGluR5 (unknown origin) at 1 uM measured after 60 mins relative to control).
Metabotropic glutamate receptor 5, sequence (P41594 21-1212 limits assumed): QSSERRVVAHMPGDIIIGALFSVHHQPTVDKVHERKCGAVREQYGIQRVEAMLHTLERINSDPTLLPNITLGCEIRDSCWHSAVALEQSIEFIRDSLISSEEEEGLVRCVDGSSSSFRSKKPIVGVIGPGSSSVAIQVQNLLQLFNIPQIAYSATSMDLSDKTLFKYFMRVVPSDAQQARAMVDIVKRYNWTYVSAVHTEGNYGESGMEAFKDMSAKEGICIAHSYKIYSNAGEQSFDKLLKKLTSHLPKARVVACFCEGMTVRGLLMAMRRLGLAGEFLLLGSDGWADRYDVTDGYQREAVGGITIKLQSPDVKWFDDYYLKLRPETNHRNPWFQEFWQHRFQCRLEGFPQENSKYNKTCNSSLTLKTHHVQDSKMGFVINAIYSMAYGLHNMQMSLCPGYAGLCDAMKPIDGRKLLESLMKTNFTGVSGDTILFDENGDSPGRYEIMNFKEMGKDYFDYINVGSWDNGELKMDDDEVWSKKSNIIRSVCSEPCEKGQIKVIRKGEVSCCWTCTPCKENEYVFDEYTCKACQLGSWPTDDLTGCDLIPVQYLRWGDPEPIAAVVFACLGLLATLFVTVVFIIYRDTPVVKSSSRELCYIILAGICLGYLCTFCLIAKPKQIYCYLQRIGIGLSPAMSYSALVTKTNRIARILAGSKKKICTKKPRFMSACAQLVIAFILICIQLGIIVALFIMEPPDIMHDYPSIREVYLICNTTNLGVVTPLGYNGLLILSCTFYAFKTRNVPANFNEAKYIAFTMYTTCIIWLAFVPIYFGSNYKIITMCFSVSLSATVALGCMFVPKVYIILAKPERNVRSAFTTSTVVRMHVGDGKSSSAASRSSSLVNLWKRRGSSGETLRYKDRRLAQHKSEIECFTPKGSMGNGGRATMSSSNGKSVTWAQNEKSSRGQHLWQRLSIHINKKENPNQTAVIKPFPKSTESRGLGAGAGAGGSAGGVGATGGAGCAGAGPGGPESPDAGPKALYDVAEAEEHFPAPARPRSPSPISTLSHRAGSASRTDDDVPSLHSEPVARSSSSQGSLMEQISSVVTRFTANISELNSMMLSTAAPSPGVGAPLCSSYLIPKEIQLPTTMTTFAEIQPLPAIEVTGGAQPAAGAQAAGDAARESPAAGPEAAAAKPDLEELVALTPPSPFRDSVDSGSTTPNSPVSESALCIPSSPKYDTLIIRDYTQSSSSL
Summary of the method: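 Rat cerebrocortical membranes or membranes from A18 cells expressing human mGlu5a, incubated with [³H]M-MPEP and test compound at 1 µM in 50 mM Tris pH 7.6 with 2 mM MgCl₂ and 2 mM CaCl₂, 60 min at 25°C. Non-specific binding was taken with […]. Result is % displacement, run in duplicate or triplicate.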
In the case of `N#Cc1cccc(S(=O)(=O)c2cnc3ccc(Cl)cc3c2N2CCOCC2)c1`, the inhibition is reported as 20%. `N#Cc1cccc(S(=O)(=O)c2cnc3cc(F)ccc3c2N2CCOCC2)c1` showed an inhibition of 71 to 71.4%. In the case of `CC1CCN(c2c(S(=O)(=O)c3ccc(Cl)cc3)cnc3cc(F)ccc23)CC1`, the inhibition is reported as 90%. With `COc1cccc(S(=O)(=O)c2cnc3cc(F)ccc3c2N2CCOCC2)c1` the inhibition was 72%. `Cc1ccc(S(=O)(=O)c2cnc3ccc(Cl)cc3c2N2CCC(C)CC2)cc1C` gave an inhibition of 84%. In the case of `COc1ccc(S(=O)(=O)c2cnc3cc(F)ccc3c2N2CCC(C)CC2)cc1OC`, the inhibition is reported as 83%. Work on `O=S(=O)(c1ccc(F)cc1)c1cnc2cc(Cl)ccc2c1N1CCOCC1` yielded an inhibition of 14%. `O=S(=O)(c1ccc(F)cc1)c1cnc2ccc(Cl)cc2c1N1CCOCC1` gave an inhibition of 6%. `O=S(=O)(c1cc(Cl)cc(Cl)c1)c1cnc2cc(F)ccc2c1N1CCOCC1` showed an inhibition of 74%. Work on `COCC1CCN(c2c(S(=O)(=O)c3cccc(F)c3)cnc3cc(F)ccc23)CC1` yielded an inhibition of 70.5%. With `COc1ccc(S(=O)(=O)c2cnc3c(F)cccc3c2N2CCOCC2)cc1` the inhibition was 33%. In the case of `COc1ccc2ncc(S(=O)(=O)c3cccc(Cl)c3)c(N3CCOCC3)c2c1`, the inhibition is reported as 12%. `O=S(=O)(c1ccc(Cl)cc1)c1cnc2cc(Cl)ccc2c1N1CCOCC1` was tested, and the inhibition was 55%. `O=S(=O)(c1cccc(Cl)c1)c1cnc2ccc(F)cc2c1N1CCOCC1` was tested, and the inhibition was 40%. Work on `Cc1ccc(S(=O)(=O)c2cnc3ccc(F)cc3c2N2CCOCC2)cc1F` yielded an inhibition of 28%. Molecule `Cc1ccc(S(=O)(=O)c2cnc3ccc(F)cc3c2N2CCC(C)CC2)cc1C` has an inhibition of 92%. `CC1CCN(c2c(S(=O)(=O)c3ccc(C#N)cc3)cnc3ccc(F)cc23)CC1` was tested, and the inhibition was 75%. `O=S(=O)(c1cc(F)cc(F)c1)c1cnc2cc(F)ccc2c1N1CCSCC1` showed an inhibition of 78.4%. `Cc1ccc2ncc(S(=O)(=O)c3cc(F)cc(F)c3)c(N3CCOCC3)c2c1` was tested, and the inhibition was 34%. Work on `O=S(=O)(c1ccccc1)c1cnc2cc(F)ccc2c1N1CCOCC1` yielded an inhibition of 4%. `CC1CCN(c2c(S(=O)(=O)c3cc(F)cc(F)c3)cnc3cc(F)ccc23)CC1` gave an inhibition of 77 to 77.2%. With `COc1ccc2ncc(S(=O)(=O)c3ccc(F)cc3)c(N3CCOCC3)c2c1` the inhibition was 7%. `Cc1ccc(S(=O)(=O)c2cnc3cc(F)ccc3c2N2CCC(C)CC2)cc1Cl` gave an inhibition of 93%. Work on `COc1ccc2ncc(S(=O)(=O)c3cc(F)cc(F)c3)c(N3CCC(C)CC3)c2c1` yielded an inhibition of 30%. Molecule `COc1ccc2ncc(S(=O)(=O)c3ccc(C)cc3)c(N3CCC(C)CC3)c2c1` has an inhibition of 90%. For `CC1CCN(c2c(S(=O)(=O)c3ccc(F)cc3)cnc3ccc(F)cc23)CC1`, the inhibition was 87%. `Cc1ccc2ncc(S(=O)(=O)c3ccc(Cl)cc3)c(N3CCC(C)CC3)c2c1` showed an inhibition of 79%. Work on `COc1ccc(S(=O)(=O)c2cnc3ccc(F)cc3c2N2CCOCC2)cc1` yielded an inhibition of 18%. `COc1ccc2ncc(S(=O)(=O)c3ccccc3)c(N3CCC(C)CC3)c2c1` gave an inhibition of 64%. `O=S(=O)(c1ccc(Cl)cc1)c1cnc2ccc(F)cc2c1N1CCOCC1` was tested, and the inhibition was 78%. `CC1CCN(c2c(S(=O)(=O)c3cc(Cl)cc(Cl)c3)cnc3cc(Cl)ccc23)CC1` gave an inhibition of 93%. `Cc1ccc2ncc(S(=O)(=O)c3cc(Cl)cc(Cl)c3)c(N3CCC(C)CC3)c2c1` showed an inhibition of 75%. With `O=S(=O)(c1ccccc1)c1cnc2ccccc2c1N1CCCC1` the inhibition was 7.1%. `O=S(=O)(c1ccc(F)cc1)c1cnc2c(F)cccc2c1N1CCOCC1` was tested, and the inhibition was 34%. `CC1CCN(c2c(S(=O)(=O)c3cc(F)cc(F)c3)cnc3ccc(Cl)cc23)CC1` showed an inhibition of 93%. With `Cc1ccc2ncc(S(=O)(=O)c3cccc(Cl)c3)c(N3CCC(C)CC3)c2c1` the inhibition was 91%. In the case of `N#Cc1ccc(S(=O)(=O)c2cnc3cc(F)ccc3c2N2CCOCC2)cc1`, the inhibition is reported as 4%. Work on `CC1CCN(c2c(S(=O)(=O)c3cccc(F)c3)cnc3ccc(F)cc23)CC1` yielded an inhibition of 76%. In the case of `COc1ccc2ncc(S(=O)(=O)c3cccc(C#N)c3)c(N3CCC(C)CC3)c2c1`, the inhibition is reported as 90%. `CC1CCN(c2c(S(=O)(=O)c3ccc(F)cc3)cnc3cc(Cl)ccc23)CC1` was tested, and the inhibition was 91%. Work on `O=S(=O)(c1ccccc1)c1cnc2cc(Cl)ccc2c1N1CCOCC1` yielded an inhibition of 5%.
